Screening data from PubChem.
In the library only some 2.9% were active in any assay of this set; here they are far more common.
TRPC4 act: TRPC4 (mouse) channel activation. Q9QUQ5. HEK293 TRPC4beta/mu-opioid, Fluo4 calcium fluorescence; active compounds read high. B-score at 10 µM. 310,000 compounds, 0.49% hits;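 active = B-score above 5 SD of library B-scores, and initial fluorescence ratio not above library mean plus 5 SD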;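 note: positive B-score marks a calcium rise read as TRPC4 activation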
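system = HEK293 cells stably co-expressing mouse TRPC4beta and mu-opioid receptor | schedule = Fluo4 dye loading 45 min at room temperature, 110 s recording | measure = B-scored integrated calcium fluorescence ratio | signal = Fluo4 calcium-sensitive dye fluorescence, kinetic, 1 Hz baseline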
TRPC6 inh: inhibitors of mouse TRPC6 channel; B-score at 10 µM; 310,000 compounds, 1.1% hits; AID 2553; Q61143; HEK293-TRPC6, membrane potential dye, ACh-evoked depolarization; active compounds read low;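 active = B-score under library mean minus 3 SD, initial fluorescence not abnormally high, positive integrated signal ratio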;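 note: B-score derived from integrated fluorescence ratio over the kinetic read; more negative B-score means stronger inhibition of depolarization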
Target sequence (Q61143 whole entry, looked up): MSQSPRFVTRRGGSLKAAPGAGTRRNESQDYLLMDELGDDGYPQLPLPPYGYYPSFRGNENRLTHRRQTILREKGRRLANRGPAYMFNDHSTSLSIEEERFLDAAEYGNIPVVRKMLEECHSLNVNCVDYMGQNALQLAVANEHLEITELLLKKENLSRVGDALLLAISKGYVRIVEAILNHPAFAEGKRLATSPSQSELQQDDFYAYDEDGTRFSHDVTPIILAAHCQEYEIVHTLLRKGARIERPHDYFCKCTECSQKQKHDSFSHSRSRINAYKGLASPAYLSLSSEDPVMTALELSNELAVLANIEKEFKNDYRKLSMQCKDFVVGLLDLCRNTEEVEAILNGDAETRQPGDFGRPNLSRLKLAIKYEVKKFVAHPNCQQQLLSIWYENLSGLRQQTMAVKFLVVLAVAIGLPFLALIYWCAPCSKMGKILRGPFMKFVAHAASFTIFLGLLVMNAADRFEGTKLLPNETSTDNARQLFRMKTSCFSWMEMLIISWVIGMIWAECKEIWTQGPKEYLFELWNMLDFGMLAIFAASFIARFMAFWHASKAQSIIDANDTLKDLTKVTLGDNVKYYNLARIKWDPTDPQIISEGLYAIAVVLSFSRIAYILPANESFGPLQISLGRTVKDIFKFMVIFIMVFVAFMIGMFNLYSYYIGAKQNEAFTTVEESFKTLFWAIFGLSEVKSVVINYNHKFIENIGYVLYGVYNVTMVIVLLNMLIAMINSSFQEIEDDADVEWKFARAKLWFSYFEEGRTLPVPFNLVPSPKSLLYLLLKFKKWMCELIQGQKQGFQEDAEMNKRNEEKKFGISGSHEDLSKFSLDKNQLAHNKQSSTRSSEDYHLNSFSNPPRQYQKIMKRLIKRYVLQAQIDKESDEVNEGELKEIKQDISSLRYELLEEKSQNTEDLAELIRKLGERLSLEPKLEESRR
TRPC4 PAM: TRPC4 (mouse) allosteric potentiation | B-score at 10 µM | 310,000 compounds, 0.42% hits | HEK293 TRPC4beta/mu-opioid, DAMGO EC20, Fluo-4 Ca2+ flux; active compounds read high | Q9QUQ5 | AID 2227;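 active = B-score of calcium response area above 5 SD of library B-scores, with initial fluorescence ratio within 5 SD of library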
Kir21 block: blocks the mouse Kir2.1 inward-rectifier potassium channel. B-score at 10 µM. AID 1672. HEK293-Kir2.1, FluxOR thallium flux fluorescence; active compounds read low. 310,000 compounds, 0.85% hits;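 active = fluorescence ratio B-score at or below minus 3 SD of library scores, with starting-brightness B-score within 2 SD, cut at about -4.2 in these data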;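 note: channel flux triggered by added potassium and thallium sulfate stimulus; B-score of peak minus minimum fluorescence over baseline after thallium stimulus; more negative B-score means stronger Kir2.1 block with less thallium influx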
TRPC4 inh: inhibitors of mouse TRPC4 channel | AID 2247 | 300,000 compounds, 0.39% hits | HEK293 TRPC4beta/mu-opioid, DAMGO-evoked Fluo4 calcium flux; active compounds read low | B-score at 10 µM;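 active = B-score over 3 SD under the library average, no early fluorescence shift, positive overall ratio signal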
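Assay system – HEK293 line stably carrying TRPC4beta and mu-opioid receptor · Doses – single dose · Detection – Fluo4 calcium-dye fluorescence, kinetic read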
TRPC6 act: activates the mouse TRPC6 cation channel; B-score at 10 µM; Q61143; 310,000 compounds, 0.13% hits; HEK293-TRPC6 membrane potential dye fluorescence; active compounds read high; AID 2550;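 active = B-score of the integrated fluorescence ratio above library mean plus 3 SD, and starting fluorescence ratio within library mean plus 5 SD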;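 note: higher score means more depolarization so channel activation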
Each line names hits and unclear results; the compound was inactive in the other large screens.

CCCN(CCC)CCNC(=O)c1cc2c(-c3ccc(Cl)cc3)nn(C)c2s1	TRPC4 act 47
Cc1cccc2sc(N(CCN(C)C)C(=O)c3ccc4ccccc4c3)nc12	none
Cc1cc2oc(=O)cc(CN3CCN(Cc4ccccc4)CC3)c2cc1O	TRPC4 act 79
CC(Sc1nc2ccccc2s1)C(=O)N(C)Cc1ccccc1 (stereo unspecified)	Kir21 block -4.2
O=S(=O)(NC1CCCCC1Oc1ccccc1)c1ccccc1 (stereo unspecified)	Kir21 block -5.4
Cc1[nH]c2ccc(Br)cc2c(=O)c1CN1CCCCC1	TRPC4 PAM 10
CC(c1ccco1)N(C(=O)CSc1ccc(Br)cc1)c1ccccn1 (stereo unspecified)	Kir21 block -6.4
Cc1oc(-c2ccc(Cl)cc2)nc1CSCC(=O)NC1CCN(Cc2ccccc2)CC1	TRPC4 PAM 12
CCc1nnc(NC(=O)c2ccc(COc3cccc(C)c3)o2)s1	none
CN(C)N1C(N)=C(C#N)C(c2cccc([N+](=O)[O-])c2)C2=C1CC(C)(C)CC2=O (stereo unspecified)	none
CNC(=O)c1nnsc1S(=O)c1ccc(Cl)cc1 (stereo unspecified)	Kir21 block -7.6
CCC(C(=O)OCC(=O)Nc1c(Cl)cccc1Cl)c1ccccc1 (stereo unspecified)	Kir21 block -6.9
CC1CN(C(=O)Cn2c(=O)oc3ccccc32)CC(C)O1 (stereo unspecified)	none
COc1cccc(NC(=O)N(C2CCCCC2)C(C)c2cccs2)c1 (stereo unspecified)	none
CCc1ccccc1NC1=NCC(=O)N1Cc1ccc(OC)cc1	Kir21 block -4.9
COC(=O)c1cccc(CSc2nnc(-c3ccco3)n2-c2ccccc2)c1	Kir21 block -6.8
OC(CNCCc1ccc(Cl)cc1)COc1cc(Cl)ccc1Cl (stereo unspecified)	Kir21 block -13.8
Cc1ccc(NS(=O)(=O)c2ccc(NS(=O)(=O)c3cccs3)cc2)cc1	TRPC4 PAM 16
COc1cc(C(Nc2ccccn2)c2c(NC(=O)c3ccco3)sc(C)c2C)cc(OC)c1OC (stereo unspecified)	none
CCC(=O)NNC(=O)c1cc(COc2cc(Cl)cc(Cl)c2)on1	none
OC(CNCc1cccc(Cl)c1)c1ccccc1 (stereo unspecified)	none
c1ccc2c(N3CCCCC3)nc(N3CCCCC3)nc2c1	none
COc1ccc(C(CNC(=O)Cc2ccc3ccccc3c2)N(C)C)cc1 (stereo unspecified)	TRPC4 act 135, TRPC4 inh -6
COCCCN1C(=O)/C(=C/c2ccc(CNS(=O)(=O)c3ccccc3)o2)C(C(=O)OC)=C1C	none
COc1ccc(C(CNC(=O)c2cc(C)on2)N(C)C)cc1 (stereo unspecified)	TRPC4 act 84
COc1cc(/C=C2/CCCC(C(=O)C(F)(F)F)=C2O)ccc1O	none
COc1ccc(C(=O)CC(=O)Nc2ccc([N+](=O)[O-])cc2)cc1	none
CCN1CCN(C(c2cccs2)C(C)NC(=S)Nc2cc(C)ccc2C)CC1 (stereo unspecified)	Kir21 block -5.5
COc1ccccc1CNC(=O)CN(C)Cc1ccc(SC)cc1	Kir21 block -5.4
COc1ccc(-c2cc(C(F)(F)F)nc(SCCC(=O)Nc3cc(C)on3)n2)cc1	none
CCN(CC(=O)Nc1cccc(C(C)=O)c1)S(=O)(=O)c1ccccc1	none
CCOC(=O)CC(NC(=O)c1cc2cc(Cl)cc(Cl)c2oc1=O)c1cccc([N+](=O)[O-])c1 (stereo unspecified)	TRPC4 PAM 21
Cc1csc2nc(O)c(C(=O)NCCCN3CCCC3=O)c(=O)n12	none
O=[N+]([O-])c1cc([N+](=O)[O-])c(Oc2cc(F)ccc2F)cc1NN1CCCCC1	none
COc1ccc(C2CC(=O)N(CCCN(C)CCc3ccc(OC)c(OC)c3)C2)cc1 (stereo unspecified)	TRPC4 PAM 13
COc1ccc(C(c2nnnn2CCc2ccccc2)N2CCN(C3CCCC3)CC2)cc1 (stereo unspecified)	none
CC(C)(CSc1ccccn1)NS(=O)(=O)c1ccc(Cl)cc1	TRPC4 PAM 10, Kir21 block -5.09
O=C(O)CCC(=O)NN1C(=O)c2ccccc2NC1c1ccc(F)cc1 (stereo unspecified)	TRPC4 PAM 11
COc1ccc(C(=O)CN2CCN(CCN3C(=O)c4cccc5cccc(c45)C3=O)CC2)cc1	TRPC4 PAM 15
CN1CCN(c2nc(-c3ccccc3)c3cc(Cl)ccc3n2)CC1	Kir21 block -9.6
CCOc1ccc(Cl)cc1CNCCCSc1nc(C)cc(C)n1	Kir21 block -6.6
c1ccc(CN2CCN(Cc3c[nH]c4ccccc34)CC2)cc1	TRPC4 inh -6
C#CCOCCOCCOCCNc1nc(N2CCN(C(=O)[C@H]([C@@H](C)CC)n3cc([C@@H](N)Cc4ccc(O)cc4)nn3)CC2)nc(N2CCN(C(=O)[C@H](CCCCN)n3cc([C@@H](N)CC(C)C)nn3)CC2)n1	none
O=S(=O)(c1ccc(Cl)cc1)N1CCN2CCCC2C1 (stereo unspecified)	TRPC4 act 98, TRPC4 PAM 34
COc1ccc(NC(=O)n2ncc3c(C)cccc32)cc1	none
COc1ccc(-c2ncccc2OC(=O)C23CC4CC(CC(C4)C2)C3)cc1	none
COCCOC(=O)c1c(C)oc2ccc(OC(=O)c3c(OC)cccc3OC)cc12	none
O=C(c1sc2ccccc2c1Cl)N(Cc1cccs1)C1CCS(=O)(=O)C1 (stereo unspecified)	TRPC4 act 120
O=C(COc1ccccc1F)Nc1nnc(C2CCCC2)s1	none
CCCNC(=O)c1nnsc1S(=O)c1ccc(Cl)cc1 (stereo unspecified)	Kir21 block -6.1, TRPC4 inh -6
O=C(c1ccccc1)c1ccc(OCC(O)CNCc2cccc(Cl)c2)cc1 (stereo unspecified)	Kir21 block -8.4
CC(=O)Nc1ccc(N(C(=O)CNC(=O)c2cccs2)C(C(=O)NC(C)(C)C)c2ccccc2)cc1 (stereo unspecified)	none
COc1ccc(OC)c2c(C)cc(N3CCN(C(=O)c4ccc(C)cc4)CC3)nc12	none
CCc1ccc(S(=O)(=O)/N=C2\C=C(Nc3ccc(O)cc3)C(=O)c3ccccc32)cc1	none
CCCn1c(N)c(N(CCOC)C(=O)/C=C/c2ccc(C(=O)OC)cc2)c(=O)[nH]c1=O	none
Clc1cccc(Cl)c1C1Nc2cccc3cccc(c23)N1	TRPC6 inh -5.5
N#Cc1c(NCCCO)nc(NCc2ccccc2)c2c1CCN(Cc1ccccc1)C2	none
CCN1CCN(c2ccc(S(=O)(=O)N3CCOCC3)cc2NC(=O)C(C)Oc2cccc(Cl)c2)CC1 (stereo unspecified)	TRPC4 act 101
CC(=O)c1cc2c(cc1NC(=O)c1cc(C)nn1-c1ccccc1)OCO2	none
C[C@H](NC(CCc1ccccc1)C(=O)O)C(=O)N1CCC[C@H]1C(=O)O (stereo partly specified)	TRPC4 act 55
Cc1cc(N/N=C/c2ccccc2Cl)nc(NCc2ccccc2)n1	none
CC(=O)N1N=C(c2ccc(Br)cc2)OC1(C)CC(=O)Nc1ccccc1 (stereo unspecified)	TRPC4 PAM 15
CCOc1ccc(CSC(=N)N)cc1Cl	TRPC4 act 120
